Among the data in ChEMBL document CHEMBL4007497, “Development of Potent and Selective Antagonists for the UTP-Activated P2Y4 Receptor” (J Med Chem, 2017) are IC50 and inhibition values, retold here.

T1 sequence (P51582 whole entry): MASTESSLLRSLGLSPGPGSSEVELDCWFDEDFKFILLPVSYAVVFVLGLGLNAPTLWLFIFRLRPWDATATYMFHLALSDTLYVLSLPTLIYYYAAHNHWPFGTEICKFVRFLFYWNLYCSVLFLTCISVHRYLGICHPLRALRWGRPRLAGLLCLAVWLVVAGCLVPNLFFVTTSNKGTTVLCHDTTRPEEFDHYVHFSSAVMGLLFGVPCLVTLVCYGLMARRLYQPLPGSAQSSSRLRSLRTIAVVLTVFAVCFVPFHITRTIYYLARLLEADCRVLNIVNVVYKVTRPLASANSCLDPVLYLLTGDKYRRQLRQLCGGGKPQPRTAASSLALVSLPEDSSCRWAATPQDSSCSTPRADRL

The target in one test is T1, P2Y purinoceptor 4 (Homo sapiens, UniProt P51582). As to the kind of experiment: Antagonist activity at human P2Y4 receptor transfected in human 1321N1 cells assessed as inhibition of UTP-activated intracellular calcium mobilization preincubated for 30 mins followed by UTP addition by fluo-4-dye based fluorescence assay. The format is functional, cell-based. An outline of the steps:
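1321N1 astrocytoma cells stably expressing the human P2Y subtype, grown in DMEM with 10 % FCS and 200 μg/mL G418 at 37 °C. Plated 50,000 cells/well about 24 h before testing. Cells loaded with fluo-4 AM for 1 h, then placed in HBSS and preincubated 30 min with compound. Agonist was injected at about EC80: ADP 500 nM (P2Y1), UTP 500 nM (P2Y2, P2Y4), UDP 750 nM (P2Y6). Fluorescence read at ex 488/em 525 nm. At least three independent experiments in duplicate. IC50 obtained by nonlinear regression.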
As for `COc1ccccc1Nc1cc(S(=O)(=O)O)c(N)c2c1C(=O)c1ccccc1C2=O`, the IC50 was 3.98 µM.
Same read-out and setting: then `Nc1c(S(=O)(=O)O)cc(Nc2cc(Cl)ccc2C(=O)O)c2c1C(=O)c1ccccc1C2=O`, with 2.76 µM; and `COc1cc(Nc2cc(S(=O)(=O)O)c(N)c3c2C(=O)c2ccccc2C3=O)ccc1Cl`, with 3.37 µM.
The same measure, in the same setting: the result for `Nc1c(S(=O)(=O)O)cc(Nc2ccc(Br)cc2C(=O)O)c2c1C(=O)c1ccccc1C2=O` reads more than 100 µM; that for `Nc1c(S(=O)(=O)O)cc(Nc2ccc(Cl)cc2)c2c1C(=O)c1ccccc1C2=O`, 3.03 µM.
`COc1cccc(Nc2cc(C)c(N)c3c2C(=O)c2ccccc2C3=O)c1`: the IC50 was more than 30 µM.
As to `Cc1cccc(Nc2cc(S(=O)(=O)O)c(N)c3c2C(=O)c2ccccc2C3=O)c1C`, the IC50 came to 2.63 µM.
Still for that read-out and setting: the result for `Cc1cc(C)cc(Nc2cc(S(=O)(=O)O)c(N)c3c2C(=O)c2ccccc2C3=O)c1` reads 6.45 µM; that for `COc1ccc(Nc2cc(S(=O)(=O)O)c(N)c3c2C(=O)c2ccccc2C3=O)cc1`, 2.59 µM.
Same read-out and setting: the result for `Cc1cc(Nc2cccc(F)c2)c2c(c1N)C(=O)c1ccccc1C2=O` reads more than 30 µM; that for `Cc1ccc(C)c(Nc2cc(S(=O)(=O)O)c(N)c3c2C(=O)c2ccccc2C3=O)c1`, 11.2 µM.
Turning to `Cc1cccc(Nc2cc(S(=O)(=O)O)c(N)c3c2C(=O)c2ccccc2C3=O)c1`, the IC50 was determined as 2.22 µM.
Turning to `Nc1c(S(=O)(=O)O)cc(Nc2ccc(Sc3ccccc3)cc2)c2c1C(=O)c1ccccc1C2=O`, the IC50 came out at 1.18 µM.
Consider `Nc1c(S(=O)(=O)O)cc(Nc2cc(F)cc(F)c2)c2c1C(=O)c1ccccc1C2=O`, for which the IC50 is 12.5 µM.
In the case of `Nc1c(S(=O)(=O)O)cc(Nc2cccc(Br)c2)c2c1C(=O)c1ccccc1C2=O`, the IC50 came out at 6.96 µM.
In the case of `Nc1c(S(=O)(=O)O)cc(Nc2cccc3ccccc23)c2c1C(=O)c1ccccc1C2=O`, the IC50 was determined as 7.42 µM.
Still for that read-out and setting: the result for `COc1ccc(Nc2cc(S(=O)(=O)O)c(N)c3c2C(=O)c2ccccc2C3=O)cc1OC` reads 4.98 µM; that for `Nc1c(S(=O)(=O)O)cc(Nc2ccc(F)cc2C(=O)O)c2c1C(=O)c1ccccc1C2=O` [listing 1 of 2 here], more than 100 µM.
For the molecule `Cc1ccc(Nc2cc(S(=O)(=O)O)c(N)c3c2C(=O)c2ccccc2C3=O)cc1`, the IC50 was 2.82 µM.
As to `Nc1c(S(=O)(=O)O)cc(Nc2ccc(Oc3ccc(Cl)cc3)cc2)c2c1C(=O)c1ccccc1C2=O`, the IC50 turned out to be 0.373 µM.
Regarding `CCc1ccccc1Nc1cc(S(=O)(=O)O)c(N)c2c1C(=O)c1ccccc1C2=O`, the IC50 worked out at 3.53 µM.
`Nc1c(S(=O)(=O)O)cc(Nc2ccccc2C(=O)O)c2c1C(=O)c1ccccc1C2=O`: the IC50 was determined as 6.1 µM.
Turning to `Nc1c(S(=O)(=O)O)cc(Nc2ccc(Nc3nc(Cl)nc(Nc4cccc(S(=O)(=O)O)c4)n3)c(S(=O)(=O)O)c2)c2c1C(=O)c1ccccc1C2=O` [RB 2], the IC50 is 1.14 µM.
Still for that read-out and setting: the result for `Nc1c(S(=O)(=O)O)cc(Nc2ccc(F)cc2C(=O)O)c2c1C(=O)c1ccccc1C2=O` [listing 2 of 2 here] reads more than 100 µM; that for `COc1cccc(Nc2cc(S(=O)(=O)O)c(N)c3c2C(=O)c2ccccc2C3=O)c1` [listing 1 of 3 here], more than 10 µM; that for `Nc1c(S(=O)(=O)O)cc(Nc2ccc(Nc3ccccc3)cc2)c2c1C(=O)c1ccccc1C2=O`, 1.91 µM.
`O=C1c2ccccc2C(=O)c2c(Nc3cccc(F)c3)cc(S(=O)(=O)O)cc21`: the IC50 was found to be 30 µM.
`Nc1c(S(=O)(=O)O)cc(NCCc2ccccc2)c2c1C(=O)c1ccccc1C2=O`: the IC50 came out at 7.18 µM.
As to `COc1cc(Nc2cc(S(=O)(=O)O)c(N)c3c2C(=O)c2ccccc2C3=O)ccc1F`, the IC50 amounted to 1.54 µM.
For the molecule `Nc1c(S(=O)(=O)O)cc(Nc2ccc(C(=O)O)cc2)c2c1C(=O)c1ccccc1C2=O`, the IC50 came out at 30 µM.
On to `COc1cc(Nc2cc(S(=O)(=O)O)c(N)c3c2C(=O)c2ccccc2C3=O)ccc1C`, for which the IC50 is 4.13 µM.
On to `COc1cc(Nc2cc(S(=O)(=O)O)c(N)c3c2C(=O)c2ccccc2C3=O)cc(OC)c1`, for which the IC50 worked out at 9.25 µM.
Turning to `Nc1c(S(=O)(=O)O)cc(Nc2ccc(Cc3ccccc3)cc2)c2c1C(=O)c1ccccc1C2=O`, the IC50 was 3.45 µM.
On to `Nc1c(S(=O)(=O)O)cc(Nc2ccc([N+](=O)[O-])cc2C(=O)O)c2c1C(=O)c1ccccc1C2=O`, for which the IC50 was more than 30 µM.
For `Cc1cc(Nc2cc(S(=O)(=O)O)c(N)c3c2C(=O)c2ccccc2C3=O)ccc1Cl`, the IC50 is 1.65 µM.
Turning to `Nc1c(S(=O)(=O)O)cc(Nc2ccc(O)cc2)c2c1C(=O)c1ccccc1C2=O`, the IC50 amounted to 3.16 µM.
On to `Nc1c(S(=O)(=O)O)cc(Nc2ccc(Br)cc2)c2c1C(=O)c1ccccc1C2=O`, for which the IC50 was 3.3 µM.
On the same count and under the same terms, then `Nc1c(S(=O)(=O)O)cc(NCc2ccccc2)c2c1C(=O)c1ccccc1C2=O`, with 14.4 µM.
Same read-out and setting: then `CCc1cccc(Nc2cc(S(=O)(=O)O)c(N)c3c2C(=O)c2ccccc2C3=O)c1`, with 1.51 µM; and `COc1cccc(Nc2cc(S(=O)(=O)O)c(N)c3c2C(=O)c2ccccc2C3=O)c1` [listing 2 of 3 here], with 1.7 µM.
With `Nc1c(S(=O)(=O)O)cc(Nc2ccccc2Cl)c2c1C(=O)c1ccccc1C2=O`, the IC50 was determined as 9.34 µM.
`Nc1c(S(=O)(=O)O)cc(Nc2ccc(Oc3ccc(F)cc3)cc2)c2c1C(=O)c1ccccc1C2=O`: the IC50 came out at 1.69 µM.
The same measure, in the same setting: then `CCc1ccc(Nc2cc(S(=O)(=O)O)c(N)c3c2C(=O)c2ccccc2C3=O)cc1`, with 3.21 µM.
The same measure, in the same setting: then `Nc1c(S(=O)(=O)O)cc(Nc2ccc(O)cc2C(=O)O)c2c1C(=O)c1ccccc1C2=O`, with 21.1 µM; and `Nc1c(S(=O)(=O)O)cc(Nc2ccc(F)cc2)c2c1C(=O)c1ccccc1C2=O`, with 4.04 µM; and `Cc1cc(Cl)ccc1Nc1cc(S(=O)(=O)O)c(N)c2c1C(=O)c1ccccc1C2=O`, with 2.2 µM.
With `Cc1ccc(Nc2cc(S(=O)(=O)O)c(N)c3c2C(=O)c2ccccc2C3=O)c(C)c1`, the IC50 turned out to be 3.58 µM.
For the molecule `Nc1c(S(=O)(=O)O)cc(Nc2ccc(Oc3ccc(Br)cc3)cc2)c2c1C(=O)c1ccccc1C2=O`, the IC50 was found to be 1.76 µM.
With `Cc1ccccc1Nc1cc(S(=O)(=O)O)c(N)c2c1C(=O)c1ccccc1C2=O`, the IC50 was found to be 3.49 µM.
Regarding `Nc1c(S(=O)(=O)O)cc(Nc2cccc(F)c2)c2c1C(=O)c1ccccc1C2=O`, the IC50 is 1.39 µM.
For the molecule `Nc1c(S(=O)(=O)O)cc(Nc2cccc(C(=O)O)c2)c2c1C(=O)c1ccccc1C2=O`, the IC50 was determined as 23.4 µM.
As for `Nc1c(S(=O)(=O)O)cc(Nc2ccc(Oc3ccccc3)cc2)c2c1C(=O)c1ccccc1C2=O`, the IC50 amounted to 1.94 µM.
As for `Nc1c(S(=O)(=O)O)cc(Nc2cccc(Cl)c2)c2c1C(=O)c1ccccc1C2=O`, the IC50 was 2.34 µM.
Take `Nc1c(S(=O)(=O)O)cc(Nc2ccc(Nc3nc(Cl)nc(Nc4ccc(S(=O)(=O)O)cc4)n3)c(S(=O)(=O)O)c2)c2c1C(=O)c1ccccc1C2=O`: the IC50 is 0.625 µM.
As for `CCCc1cccc(Nc2cc(S(=O)(=O)O)c(N)c3c2C(=O)c2ccccc2C3=O)c1`, the IC50 was found to be 2.99 µM.

In another test the target is T1, P2Y purinoceptor 4. As to the kind of experiment: Antagonist activity at human P2Y4 receptor transfected in human 1321N1 cells assessed as inhibition of UTP-activated intracellular calcium mobilization at 30 uM preincubated for 30 mins followed by UTP addition by fluo-4-dye based fluorescence assay. The test is classed as functional, cell-based.
In the case of `Nc1c(S(=O)(=O)O)cc(Nc2ccc(Br)cc2C(=O)O)c2c1C(=O)c1ccccc1C2=O`, the inhibition came out at 30%.
Turning to `COc1cccc(Nc2cc(C)c(N)c3c2C(=O)c2ccccc2C3=O)c1`, the inhibition was determined as 38%.
In the case of `Cc1cc(Nc2cccc(F)c2)c2c(c1N)C(=O)c1ccccc1C2=O`, the inhibition was -4%.
Take `Nc1c(S(=O)(=O)O)cc(Nc2ccc(C(=O)O)cc2)c2c1C(=O)c1ccccc1C2=O`: the inhibition amounted to 57%.
Turning to `Nc1c(S(=O)(=O)O)cc(Nc2ccc([N+](=O)[O-])cc2C(=O)O)c2c1C(=O)c1ccccc1C2=O`, the inhibition turned out to be 30%.
Take `COc1cccc(Nc2cc(S(=O)(=O)O)c(N)c3c2C(=O)c2ccccc2C3=O)c1` [listing 3 of 3 here]: the inhibition was found to be 77%.
